Published values gathered from unrelated publications.

Structure (SMILES)	test system	setting	half-life [min]
OCc1ccc(-c2nn(Cc3ccccc3)c3ccccc23)o1	male CD-1 mouse, plasma	oral, 10 mg/kg	112
NCc1cc2c(cc1F)C(=O)N(C1CCC(=O)NC1=O)C2 (centres unmarked)	male CD-1 mouse, plasma	oral, 10 mg/kg	138
Cc1cc(-c2ccnc3[nH]cc(F)c23)cc(F)c1[C@@]1(O)[C@H](C)CN(C2CCS(=O)(=O)CC2)C[C@@H]1C	male CD-1 mouse, plasma	oral, 3 mg/kg	150
Cc1[nH]c(C)c(S(=O)(=O)Nc2ccc(C(F)(F)F)c(Cl)c2)c1C(=O)N1CCC(F)(F)C1	male CD-1 mouse, plasma	intraperitoneal, 40 mg/kg	238
COc1cccc2c(N3CCC(CCP(=O)(O)O)CC3)ncnc12	female BALB/c mouse, serum	subcutaneous, 50 mg/kg, tumour-bearing	102
COC1=CC(c2ccc[nH]2)=N/C1=C\c1[nH]c(Cc2ccc(OC(F)(F)F)cc2)cc1Cc1ccc(OC(F)(F)F)cc1	male CD-1 mouse, plasma	oral, 40 mg/kg, single dose	583
Cc1cc(-c2ccnc3[nH]cc(F)c23)cc(F)c1[C@@]1(O)[C@H](C)CN(C(=O)CN)C[C@@H]1C	male CD-1 mouse, plasma	intravenous, 1 mg/kg	540
CN(C)C(=O)c1cc2cnc(Nc3ccc(-c4ccc5c(=O)cc(N6CCOCC6)oc5c4)cc3)nc2n1C1CCCC1	BALB/c mouse, plasma	oral, 20 mg/kg	198
O=C1CCC(N2Cc3cc(C4CCN(Cc5ccccc5)CC4)ccc3C2=O)C(=O)N1 (centres unmarked)	male CD-1 mouse, plasma	oral, 3 mg/kg	76.8
NCc1ccc(-c2nn(Cc3ccncc3)c3ccccc23)o1	male CD-1 mouse, plasma	oral, 10 mg/kg	105
COCC(=O)N1CCc2[nH]c3c(Cl)c(Cl)ccc3c2[C@@H]1C	C57BL/6 mouse, blood	intravenous, 1 mg/kg	39.2
COC1=CC(c2ccc[nH]2)=N/C1=C\c1cc(Cc2ccc(OC(F)(F)F)cc2)c(C)[nH]1.Cl	male CD-1 mouse, liver	oral, 40 mg/kg, single dose	3500
Cc1ncsc1-c1ccc([C@H](C)NC(=O)[C@@H]2C[C@@H](O)CN2C(=O)[C@@H](NC(=O)CCCCCCCCC(=O)N2CCC(n3cc(-c4ccc5c(c4)CCN5C(=O)Cc4cccc(OC(F)(F)F)c4)c4c(N)ncnc43)CC2)C(C)(C)C)cc1	male C57BL/6 mouse, plasma	intravenous, 1 mg/kg	186
Cl.Fc1ccc(Oc2ccc(Nc3ccc4ncc(OCC5CCNCC5)nc4c3)cc2)cc1	SCID mouse, plasma	intraperitoneal, 50 mg/kg	> 2400
CCOC(=O)c1c(NC(=O)CNC(C)C)sc2c1CCCCC2	male mouse, plasma	intraperitoneal, 5 mg/kg, single dose	88.2
NCc1ccc(-c2nn(Cc3ccccc3)c3ccccc23)o1	male CD-1 mouse, plasma	intraperitoneal, 30 mg/kg	140
CSC1O[C@@H]([C@H](NC(=O)[C@H]2NC[C@@H]3C[C@H](CC(C)C)CCO[C@H]32)[C@H](C)Cl)C(O)[C@@H](O)[C@H]1O (some centres unmarked)	mouse, plasma	intravenous, 3 mg/kg, single dose	123
